What was measured:
Plasmodium falciparum = assay: Antiplasmodial activity against chloroquine-resistant Plasmodium falciparum W2 assessed as growth inhibition after 48 hrs by flow cytometer; type: functional, organism-based; conditions: W2, 48 h
Procedure, shortened: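 Ring-stage W2 cultures in microwells exposed 48 h to a range of compound concentrations, added from DMSO stocks. Parasites then fixed in 1% formaldehyde/PBS pH 7.4 (48 h, RT) and stained with YOYO-1 (1 nM) in 0.1% Triton X-100/PBS. Parasitemia counted by flow cytometry (forward scatter vs fluorescence). IC50 fitted from % parasitemia vs untreated controls (R2 >0.95).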

[1] = Selectivity index, ratio of IC50 for human HeLa cells to IC50 for chloroquine-resistant Plasmodium falciparum W2; type: toxicity; conditions: read-out: Selectivity Index
Procedure, shortened: (§1)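 Selectivity index is cell-line IC50 (A549 for line 2, HeLa for line 3) divided by W2 IC50. Cells grown in DMEM with 10% FBS, seeded at 1 × 10^4 per well and allowed to adhere 24 h at 37 °C. They were then exposed to graded concentrations for 24 h. MTT (4 mg/mL) was added for 4 h and formazan dissolved in DMSO. IC50 from log(inhibitor)-response fits, three independent experiments.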

A549 = assay: Cytotoxicity against human A549 cells assessed as reduction in cell viability preincubated for 24 hrs measured after 4 hrs by MTT assay; type: functional, cell-based
Procedure, shortened: (§2)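 Cells were grown in DMEM with 10% fetal bovine serum, seeded at 1 × 10^4 cells per well and left 24 h at 37 °C to adhere. A range of compound concentrations was added for 24 h. Medium was then removed, MTT solution (4 mg mL−1) added for 4 h, and formazan dissolved in DMSO. Survival was expressed against untreated wells, and IC50 was fitted by log(inhibitor)–response nonlinear regression from three independent experiments.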

HeLa = assay: Cytotoxicity against human HeLa cells assessed as reduction in cell viability preincubated for 24 hrs measured after 4 hrs by MTT assay; type: functional, cell-based; procedure, shortened: as §2
[2] = Selectivity index, ratio of IC50 for human A549 cells to IC50 for chloroquine-resistant Plasmodium falciparum W2; type: toxicity; conditions: read-out: Selectivity Index; procedure, shortened: as §1

Compound `COc1cccc(C(c2ccc(OC(F)(F)F)cc2)N2CCN(c3ncnc4sc5c(c34)CCCC5)CC2)c1O` (stereo not drawn) has an IC50 (Plasmodium falciparum) of 1.22 µM.

Compound `Oc1ccccc1C(c1ccc(F)cc1)N1CCN(c2ncnc3sc4c(c23)CCCC4)CC1` (stereo not drawn) has an IC50 (Plasmodium falciparum) of 1.62 µM.

For `COc1cccc(C(c2ccc(F)c(Cl)c2)N2CCN(c3ncnc4sc5c(c34)CCCC5)CC2)c1O` (stereo not drawn), the IC50 (Plasmodium falciparum) was 1.17 µM.

`COc1cccc(C(c2ccc(C)cc2)N2CCN(c3ncnc4sc5c(c34)CCCC5)CC2)c1O` (stereo not drawn) gave an IC50 (Plasmodium falciparum) of 3.96 µM.

Compound `COc1ccc(C(c2cccc(OC)c2O)N2CCN(c3ncnc4sc5c(c34)CCCC5)CC2)cc1` (stereo not drawn) has an IC50 (Plasmodium falciparum) of 6.41 µM.

In the case of `COc1cccc(C(c2ccc(C(F)(F)F)cc2)N2CCN(c3ncnc4sc5c(c34)CCCC5)CC2)c1O` (stereo not drawn), the IC50 (Plasmodium falciparum) is reported as 0.749 µM, the selectivity ratio [1] is reported as 9.59 and the IC50 (A549) is reported as 7.3 µM. It also gave an IC50 (HeLa) of 7.1 µM and a selectivity ratio [2] of 9.86.

Work on `COc1cccc(C(c2ccc(F)cc2)N2CCN(c3ncnc4sc5c(c34)CCCC5)CC2)c1O` (stereo not drawn) yielded an IC50 (Plasmodium falciparum) of 2.26 µM.

`Oc1ccccc1C(c1ccc(OC(F)(F)F)cc1)N1CCN(c2ncnc3sc4c(c23)CCCC4)CC1` (stereo not drawn) showed an IC50 (Plasmodium falciparum) of 1.18 µM, a selectivity ratio [1] of 7.7 and an IC50 (A549) of 7.2 µM. For the same compound, the IC50 (HeLa) was 9.1 µM and the selectivity ratio [2] was 6.09.

`COc1cccc2c1C(=O)c1c(O)c3c(c(O)c1C2=O)C[C@@](O)(C(=O)CO)C[C@@H]3O[C@H]1C[C@H](N)[C@H](O)[C@H](C)O1` [DOXORUBICIN] showed an IC50 (A549) of 5.5 µM and an IC50 (HeLa) of 5.7 µM.

With `COc1cccc(C(c2ccc(Cl)c(Cl)c2)N2CCN(c3ncnc4sc5c(c34)CCCC5)CC2)c1O` (stereo not drawn) the IC50 (Plasmodium falciparum) was 1.34 µM.

In the case of `Cc1ccc(C(c2ccccc2O)N2CCN(c3ncnc4sc5c(c34)CCCC5)CC2)cc1` (stereo not drawn), the IC50 (Plasmodium falciparum) is reported as 1.34 µM.

`Oc1ccccc1C(c1ccc(F)c(F)c1)N1CCN(c2ncnc3sc4c(c23)CCCC4)CC1` (stereo not drawn) gave an IC50 (Plasmodium falciparum) of 1.04 µM, a selectivity ratio [1] of 12.3 and an IC50 (A549) of 8.7 µM. For the same compound, the IC50 (HeLa) was 12.7 µM and the selectivity ratio [2] was 8.43.

With `COc1ccc(C(c2ccccc2O)N2CCN(c3ncnc4sc5c(c34)CCCC5)CC2)cc1` (stereo not drawn) the IC50 (Plasmodium falciparum) was 2.42 µM.

Compound `Oc1ccccc1C(c1ccc(F)c(Cl)c1)N1CCN(c2ncnc3sc4c(c23)CCCC4)CC1` (stereo not drawn) has an IC50 (Plasmodium falciparum) of 1.06 µM, a selectivity ratio [1] of 6.03 and an IC50 (A549) of 8.5 µM. It also gave an IC50 (HeLa) of 6.4 µM and a selectivity ratio [2] of 8.01.

`Oc1ccccc1C(c1ccc(C(F)(F)F)cc1)N1CCN(c2ncnc3sc4c(c23)CCCC4)CC1` (stereo not drawn) showed an IC50 (Plasmodium falciparum) of 1.37 µM.

For `Oc1ccccc1C(c1ccc(Cl)c(Cl)c1)N1CCN(c2ncnc3sc4c(c23)CCCC4)CC1` (stereo not drawn), the IC50 (Plasmodium falciparum) was 0.752 µM, the selectivity ratio [1] was 13.7 and the IC50 (A549) was 11.5 µM. For the same compound, the IC50 (HeLa) was 10.3 µM and the selectivity ratio [2] was 15.3.

Compound `COc1cccc(C(c2ccc(F)c(F)c2)N2CCN(c3ncnc4sc5c(c34)CCCC5)CC2)c1O` (stereo not drawn) has an IC50 (Plasmodium falciparum) of 1.13 µM.
